Legend:
RAW264.7 = experiment: Cytotoxicity against mouse RAW264.7 cells after 48 hrs by MTT assay; type: cell-based; details: RAW264.7, 48 h
Outline: (§1)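 Cells kept in RPMI1640 with 10% heat-inactivated FBS, 2 mM L-glutamine, 1 mM pyruvate, pen-strep, 37 °C, 5% CO2. 3000 cells/well seeded 24 h, then exposed to graded concentrations (DMSO ≤0.1% final) for 48 h. Then 0.5 mg/mL MTT 3 h at 37 °C, DMSO solubilization, absorbance 570 nm. Quadruplicate data fitted to dose–response curves for IC50.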

HEK293 = experiment: Cytotoxicity against HEK293 cells after 48 hrs by MTT assay; type: cell-based; details: Homo sapiens, HEK293, 48 h; outline: as §1
[1] = tested on: Trypanosoma brucei brucei; experiment: Antiparasitic activity against Trypanosoma brucei brucei Lister 427 assessed as reduction in parasite viability after 48 hrs by MTS assay; type: functional, organism-based; details: Lister 427, 48 h
Outline: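 Bloodstream-form Lister 427 grown in HMI-9 with 10% FBS, 37 °C, 7.5% CO2. 5000 cells/well exposed to graded concentrations with 0.1% DMSO for 48 h at 37 °C. MTS/PMS reagent then added, 3 h at 37 °C, formazan read at 490 nm. Quadruplicate data normalized and fitted to dose–response curves for IC50 (Mean ± S.D.).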

[2] = Selectivity index, ratio of IC50 for HEK293 cells to IC50 for Trypanosoma brucei brucei Lister 427; type: toxicity; details: human, read-out: Ratio IC50
Outline: (§2)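 Ratio of mammalian MTT IC50 (48 h) to T. brucei MTS IC50 (48 h), both from quadruplicate dose–response fits.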

[3] = Selectivity index, ratio of IC50 for mouse RAW264.7 cells to IC50 for Trypanosoma brucei brucei Lister 427; type: toxicity; details: read-out: Ratio IC50; outline: as §2

SMILES | IC50 [1] [µM] | IC50 (RAW264.7) [µM] | IC50 (HEK293) [µM] | selectivity ratio [2] | selectivity ratio [3]
CS(=O)(=O)Nc1ccc(NC(=O)c2ccc(C#N)cc2)cc1F | > 62.5 | > 250 | > 250 |  | 
COc1cc(NC(=O)c2ccc(Cl)c([N+](=O)[O-])c2)ccc1NS(C)(=O)=O | > 62.5 | > 250 | 164 | < 3 | 
O=C(Nc1ccc(NS(=O)(=O)C(F)(F)F)c(F)c1)c1ccc(Cl)cc1 | > 62.5 | 8.27 | 79 | < 2 | < 1
CS(=O)(=O)Nc1ccc(NC(=O)c2ccc(Cl)cc2)cc1F | > 62.5 | 22.2 | 216 | < 4 | < 1
CCS(=O)(=O)Nc1ccc(NC(=O)c2ccc(C#N)cc2)cc1C | > 62.5 | 109 | > 250 |  | < 2
COc1cc(NC(=O)c2ccc(C#N)cc2)ccc1NS(C)(=O)=O | > 62.5 | > 250 | > 250 |  | 
CCS(=O)(=O)Nc1ccc(NC(=O)c2cccc(C(F)(F)F)c2)cc1C | 35.3 | 114 | 210 | 6 | 3
Cc1cc(NC(=O)c2ccc(C#N)cc2)ccc1NS(=O)(=O)C(F)(F)F | > 62.5 | 135 | > 250 |  | < 3
CS(=O)(=O)Nc1ccc(NC(=O)c2ccc(C#N)cc2)cc1Cl | > 62.5 | > 250 | > 250 |  | 
O=C(Nc1ccc(NS(=O)(=O)C(F)(F)F)c(Cl)c1)c1cccc(C(F)(F)F)c1 | > 62.5 | 55.8 | 210 | < 4 | < 1
CCS(=O)(=O)Nc1ccc(NC(=O)c2cccc(C(F)(F)F)c2)cc1OC | 35.7 | 84.8 | > 250 | > 7 | 2
Cc1cc(NC(=O)c2ccc(Cl)cc2)ccc1NS(=O)(=O)C(F)(F)F | 37.2 |  | 200 | 5 | 1
CS(=O)(=O)Nc1ccc(NC(=O)c2cc(C(F)(F)F)cc(C(F)(F)F)c2)cc1Cl | 10.1 | 69.5 | 185 | 18 | 7
CS(=O)(=O)Nc1ccc(NC(=O)c2ccc(Cl)cc2)cc1Cl | > 62.5 | 79.9 | 167 | < 3 | < 2
CCS(=O)(=O)Nc1ccc(NC(=O)c2cc(C(F)(F)F)cc(C(F)(F)F)c2)cc1C | 12.5 | 124 | 126 | 10 | 10
CS(=O)(=O)Nc1ccc(NC(=O)c2cc(C(F)(F)F)cc(C(F)(F)F)c2)cc1F | 23.7 | 125 | > 250 | > 11 | 5
CCS(=O)(=O)Nc1ccc(NC(=O)c2ccc(C#N)cc2)cc1OC | > 62.5 | 66.4 | > 250 |  | < 2
CCS(=O)(=O)Nc1ccc(NC(=O)c2cc(C(F)(F)F)cc(C(F)(F)F)c2)cc1OC | 11.6 | > 250 | > 250 | > 22 | > 22
O=C(Nc1ccc(NS(=O)(=O)C(F)(F)F)c(F)c1)c1ccc(Cl)c([N+](=O)[O-])c1 | 16.8 | 188 | 194 | 12 | 11
CCS(=O)(=O)Nc1ccc(NC(=O)c2ccc(Cl)c([N+](=O)[O-])c2)cc1Cl | 2.21 | 125 | 63.8 | 29 | 57
COc1cc(NC(=O)c2cc(C(F)(F)F)cc(C(F)(F)F)c2)ccc1NS(C)(=O)=O | > 62.5 | > 250 | 42 | < 1 | 
CCS(=O)(=O)Nc1ccc(NC(=O)c2ccc(Cl)cc2)cc1F | > 62.5 | 152 | 53.4 | < 1 | < 3
CS(=O)(=O)Nc1ccc(NC(=O)c2ccc(Cl)c([N+](=O)[O-])c2)cc1Cl | > 62.5 | 43.6 | 204 | < 4 | < 1
CS(=O)(=O)Nc1ccc(NC(=O)c2cccc(C(F)(F)F)c2)cc1Cl | > 62.5 | > 250 | > 250 |  | 
Cc1cc(NC(=O)c2ccc(Cl)c([N+](=O)[O-])c2)ccc1NS(=O)(=O)C(F)(F)F | > 62.5 | 89.8 | > 250 |  | < 2
COc1cc(NC(=O)c2cccc(C(F)(F)F)c2)ccc1NS(C)(=O)=O | > 62.5 | 84.8 | > 250 |  | < 2
COc1cc(NC(=O)c2ccc(Cl)cc2)ccc1NS(C)(=O)=O | > 62.5 | 70 | > 250 |  | < 2
CCS(=O)(=O)Nc1ccc(NC(=O)c2ccc(Cl)cc2)cc1OC | > 62.5 | 60.1 | > 250 |  | < 1

Second part, led by results:

IC50 [1] [µM] | SMILES | IC50 (RAW264.7) [µM] | IC50 (HEK293) [µM] | selectivity ratio [2] | selectivity ratio [3]
19.1 | CCS(=O)(=O)Nc1ccc(NC(=O)c2ccc(Cl)cc2)cc1Cl | > 250 | > 250 | > 13 | > 13
9.39 | O=C(Nc1ccc(NS(=O)(=O)C(F)(F)F)c(F)c1)c1cc(C(F)(F)F)cc(C(F)(F)F)c1 | 112 | 164 | 17 | 12
8.78 | CCS(=O)(=O)Nc1ccc(NC(=O)c2cc(C(F)(F)F)cc(C(F)(F)F)c2)cc1F | > 250 | > 250 | > 28 | > 28
20.7 | Cc1cc(NC(=O)c2cc(C(F)(F)F)cc(C(F)(F)F)c2)ccc1NS(=O)(=O)C(F)(F)F | 40.7 | 182 | 9 | 2
33.9 | CCS(=O)(=O)Nc1ccc(NC(=O)c2cccc(C(F)(F)F)c2)cc1F | 119 | 94.8 | 3 | 4
> 62.5 | CS(=O)(=O)Nc1ccc(NC(=O)c2cccc(C(F)(F)F)c2)cc1F | 32.3 | > 250 |  | < 1
16.7 | Cc1cc(NC(=O)c2cccc(C(F)(F)F)c2)ccc1NS(C)(=O)=O | 110 | 194 | 12 | 7
8.39 | CCS(=O)(=O)Nc1ccc(NC(=O)c2ccc(Cl)c([N+](=O)[O-])c2)cc1F | 198 | 83.7 | 10 | 24
> 62.5 | O=C(Nc1ccc(NS(=O)(=O)C(F)(F)F)c(Cl)c1)c1ccc(Cl)cc1 | 47.1 | 191 | < 4 | < 1
> 62.5 | CCS(=O)(=O)Nc1ccc(NC(=O)c2ccc(C#N)cc2)cc1F | 107 | 26.4 | < 1 | < 2
> 62.5 | CS(=O)(=O)Nc1ccc(NC(=O)c2ccc(Cl)c([N+](=O)[O-])c2)cc1F | 102 | 23.1 | < 1 | < 2
11 | N#Cc1ccc(C(=O)Nc2ccc(NS(=O)(=O)C(F)(F)F)c(Cl)c2)cc1 | > 250 | > 250 | > 23 | > 23
45.6 | COc1cc(NC(=O)c2ccc(Cl)cc2)ccc1NS(=O)(=O)C(F)(F)F | 108 | > 250 | > 5 | 2
47.4 | O=C(Nc1ccc(NS(=O)(=O)C(F)(F)F)c(Cl)c1)c1cc(C(F)(F)F)cc(C(F)(F)F)c1 | 136 | > 250 | > 5 | 3
> 62.5 | Cc1cc(NC(=O)c2ccc(Cl)cc2)ccc1NS(C)(=O)=O | 69 | 50.3 | < 1 | < 2
14.1 | COc1cc(NC(=O)c2ccc(Cl)c([N+](=O)[O-])c2)ccc1NS(=O)(=O)C(F)(F)F | > 250 | > 250 | > 18 | > 18
> 62.5 | COc1cc(NC(=O)c2cc(C(F)(F)F)cc(C(F)(F)F)c2)ccc1NS(=O)(=O)C(F)(F)F | > 250 | > 250 |  | 
7.81 | CCS(=O)(=O)Nc1ccc(NC(=O)c2cccc(C(F)(F)F)c2)cc1Cl | 62.4 | 159 | 20 | 8
7.57 | Cc1cc(NC(=O)c2ccc(Cl)c([N+](=O)[O-])c2)ccc1NS(C)(=O)=O | 108 | 73.1 | 10 | 14
